The values that follow come from ChEMBL document CHEMBL4002644, “Discovery of GBT440, an Orally Bioavailable R-State Stabilizer of Sickle Cell Hemoglobin” (ACS Med Chem Lett, 2017).

In data set [1] the test system is Hemoglobin HbA (Homo sapiens), P69905+P68871 [E7V]. The data set can be described thus: Induction of R-state stabilization of Hb betaGlu6Val mutant in sickle disease patient purified HbS/HbA mixture assessed as change from baseline of partial pressure of O2 at which HbS is 50% saturated with O2 at 30 uM preincubated for 45 mins followed by oxygenation for 10 mins and subsequent deoxygenation by hemoximetry relative to control. The procedure, abridged: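 Oxygen equilibrium curves were run on a Hemox Analyzer using Hb purified from sickle disease blood (an HbA/HbS mixture) at 25 μM. Compound was tested at 30 μM, or at 500 μM where noted. The read-out was the % change from baseline in the pO2 at which HbS is 50% saturated (Δp50).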

Data set [2] shares this test system. The data set can be described thus: Induction of R-state stabilization of Hb betaGlu6Val mutant in sickle cell disease transfused human whole blood assessed as change from baseline of partial pressure of O2 at which HbS is 50% saturated with O2 at 1 mM preincubated for 45 mins followed by 20 mins oxygenation/deoxygenation cycle by hemoximetry relative to control. The procedure, abridged: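 Whole blood from transfused SCD subjects, at 20% hematocrit (Hb 1 mM), was run with compound at 1 mM. Oxygen equilibrium curves were measured by hemoximetry. The value is the % change from baseline in the pO2 giving 50% O2 saturation (Δp50).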

For a further data set, the species on record is Homo sapiens. Put plainly: Induction of R-state stabilization of sickle cell Hb betaGlu6Val mutant purified from sickle cell patient assessed as inhibition of KH2PO4-induced polymerization by measuring change from baseline of delay time for onset of polymerization at 75 uM preincubated for 1 hr followed by deoxygenation for …. Also noted: scale not given: the % may be the effect or the level left.

Another data set has as its system Blood. The data set can be described thus: Half life in Sprague-Dawley rat blood at 7.2 to 120 mg/kg, po by LC-MS/MS analysis. In kind it is ADME, organism-based. To be noted: in vivo.
The next data set deals with Rattus norvegicus. The data set can be described thus: Dose normalized AUC (0 to infinity) in Sprague-Dawley rat at 7.2 to 120 mg/kg, po by LC-MS/MS analysis. In kind it is ADME, organism-based. The conditions noted are these: in vivo. In a few lines:
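Rat oral PK: AUC(0–∞) divided by the oral dose, expressed as (ng·h/mL)/(mg/kg).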

Data set [3] in a line: Ratio of drug level in Sprague-Dawley rat RBC to plasma at 7.2 to 120 mg/kg, po by LC-MS/MS analysis. Type of data set: ADME, organism-based. To be noted: red blood cells (RBC) / plasma.
Data set [4] has as its system Hemoglobin HbA (Homo sapiens), P69905+P68871 [E7V]. Put plainly: Induction of R-state stabilization of Hb betaGlu6Val mutant in sickle disease patient purified HbS/HbA mixture assessed as change from baseline of partial pressure of O2 at which HbS is 50% saturated with O2 at 100 uM preincubated for 45 mins followed by 20 mins oxygenation/deoxygenation cycle by hemoximetry relative to control.

Data set [5] shares this test system. Put plainly: Induction of R-state stabilization of Hb betaGlu6Val mutant in sickle disease patient purified HbS/HbA mixture assessed as change from baseline of partial pressure of O2 at which HbS is 50% saturated with O2 at 5 mM preincubated for 45 mins followed by 20 mins oxygenation/deoxygenation cycle by hemoximetry relative to control.

Usually Kp stands for tissue or fluid exposure divided by exposure in the circulation.

Each structure is given as a SMILES string. Calls of active or inactive are those of the source. The calls are words filed in the database; no cut-off is given here.

Consider `COc1cc(C=O)c(OCc2cncc(-c3nnn[nH]3)c2)cn1`, for which the Activity in data set [1] was determined as 21.9%.
As for `CC(C)n1nccc1-c1ncccc1COc1cccc(F)c1C=O`, the figures for the Activity (in data set [1]; in data set [2]; in the data set listed under Homo sapiens) were 67.8%, 72.8% and 104%, respectively. For the same compound, the t1/2 in the data set with Blood amounted to 2.7 h. Besides, the AUC/dose in the data set on Rattus norvegicus is 438 ng·h/mL/mg/kg.
As to `COC(=O)c1cc(COc2cnc(OC)cc2C=O)c2nccn2c1`, in data set [1], the Activity came out at 16.4%.
For `COc1cc(C=O)c(OCc2cccnc2-c2ccnn2C(C)C)cn1`, the Activity in data set [1] amounted to 66.2%; in data set [2], 66.9%; in the data set filed under Homo sapiens, 115%. Moreover, the t1/2 with Blood worked out at 2.7 h. The Kp in data set [3] is 38. In addition, the AUC/dose with Rattus norvegicus was determined as 20.6 ng·h/mL/mg/kg.
Take `COc1cc(C=O)c(OCc2cccnc2-c2ccn[nH]2)cn1`: the Activity in data set [1] turned out to be 40.2%; in data set [2], 19.2%.
Regarding `COc1cc(C=O)c(OCc2cccc3ncccc23)cn1`, the Activity in data set [1] was determined as 36%.
On to `COc1cc(C=O)c(OCc2cc(-c3ccn[nH]3)cn3ccnc23)cn1`, for which the Activity in data set [1] is 2.8%.
In the case of `COc1cc(C=O)c(OCc2cccnc2-c2c(C)cnn2C)cn1`, the values for the Activity (in data set [1]; in the data set listed under Homo sapiens) were 27.4% and 64.5%, respectively.
Regarding `COc1cc(C=O)c(OCc2cc(Br)cn3ccnc23)cn1`, the Activity in data set [1] came to 11.7%.
In the case of `COc1cc(C=O)c(OCc2cc(-c3nn[nH]n3)cn3ccnc23)cn1`, in data set [1], the Activity is 21.1%.
`CC(C)n1nccc1-c1ncccc1COc1cccnc1C=O`: the Activity in data set [1] is 53.3%; in data set [2], 56.4%; in the data set listed under Homo sapiens it was 70.3%. In the data set on Blood, this compound came in with a t1/2 of 0.7 h. The AUC/dose in the data set with Rattus norvegicus was determined as 34.2 ng·h/mL/mg/kg.
For `CC(C)n1nccc1-c1ncccc1COc1cnc(OC(F)F)cc1C=O`, the results for the Activity (in data set [1]; in data set [2]; in the data set filed under Homo sapiens) were 43.1%, 49.7% and 73.1%, respectively.
The matching figures for `CC(C)n1nccc1-c1ncccc1COc1cnc(O)cc1C=O`: 59.6%, 62.5% and 128%.
Turning to `COc1cc(C=O)c(OCc2cccn3cncc23)cn1`, the Activity in data set [1] came to 37.9%.
For `COc1cncc(OCc2cccnc2-c2ccnn2C(C)C)c1C=O`, the Activity in data set [1] amounted to 54.5%; in data set [2] it was 55%; in the data set listed under Homo sapiens it was 131%. Besides, in the data set on Blood, the t1/2 is 2.5 h. The same compound displayed an AUC/dose in the data set on Rattus norvegicus of 36.4 ng·h/mL/mg/kg.
Take `COc1cc(C=O)c(OCc2cc(-c3cn[nH]c3)cn3ccnc23)cn1`: the Activity in data set [1] came out at 28.2%.
Consider `COc1ccc(OCc2cccn3ccnc23)c(C=O)c1`, for which the Activity in data set [1] is 33%. For the same compound, the outcome in data set [4] was Active.
As to `COCCOc1cc(C=O)c(OCc2cccnc2-c2ccnn2C(C)C)cn1`, the Activity in data set [1] came to 55.9%; in data set [2] it was 68.9%; in the data set filed under Homo sapiens, 77.8%. The compound also had a t1/2 in the data set with Blood of 1.5 h. The compound also gave an AUC/dose in the data set on Rattus norvegicus of 1950 ng·h/mL/mg/kg.
Turning to `COc1cc(C=O)c(OCc2c(-c3cc[nH]n3)ccn3ccnc23)cn1`, in data set [1], the Activity is 29.1%.
Same read-out and setting: under `COc1cc(C=O)c(OCc2cccc3ocnc23)cn1` stands 37%; under `COc1cc(C=O)c(OCc2cc3ccccc3nc2-c2ccn[nH]2)cn1`, 14.2%; under `COc1cc(C=O)c(OCc2cc(C#N)cn3ccnc23)cn1`, 3.5%.
With `COc1cc(C=O)c(OCc2ccnc3cccnc23)cn1`, in data set [1], the Activity stood at 23.1%.
In the case of `COc1cc(C=O)c(OCc2nccc3ccccc23)cn1`, the Activity in data set [1] was 40.2%.
Consider `COc1cc(C=O)c(OCc2cnccc2-c2cn[nH]c2)cn1`, for which, in data set [1], the Activity was 17.1%.
Regarding `COc1cc(C=O)c(OCc2cc3ccccc3nc2Cl)cn1`, in data set [1], the Activity came to 4%.
`CC(C)n1nccc1-c1ncccc1COc1cncc(O)c1C=O`: the Activity in data set [1] amounted to 70.5%; in data set [2], 72.5%; in the data set filed under Homo sapiens, 167%. This compound also had a t1/2 in the data set on Blood of 8.1 h. The AUC/dose in the data set with Rattus norvegicus stood at 10887 ng·h/mL/mg/kg.
With `COc1cc(C=O)c(OCc2ccc3ccncc3c2)cn1`, the Activity in data set [1] came out at 13.7%.
In the case of `COc1cc(C=O)c(OCc2ccc3ccccc3n2)cn1`, the Activity in data set [1] worked out at 43.2%.
With `COc1cc(C=O)c(OCc2cccn3c(C)nnc23)cn1`, the Activity in data set [1] was determined as 42.2%.
Still for that read-out and setting: under `COc1cc(C=O)c(OCc2cccn3ccnc23)cn1` stands 44.4%.
Regarding `Cc1ccc(OCc2cccnc2-c2ccnn2C(C)C)c(C=O)n1`, the Activity in data set [1] stood at 61.7%; in data set [2] it was 65.4%; in the data set listed under Homo sapiens, 62.6%. Further, the t1/2 in the data set on Blood was determined as 1.5 h. This compound also registered an AUC/dose in the data set with Rattus norvegicus of 1710 ng·h/mL/mg/kg.
As to `O=Cc1ccc(CO)o1`, the result in data set [5] was Active.
For `COc1cc(C=O)c(OCc2cccnc2-c2[nH]ncc2C)cn1`, the values for the Activity (in data set [1]; in data set [2]; in the data set filed under Homo sapiens) were 51.7%, 43.1% and 64.5%, respectively.
For `CC(C)n1nccc1-c1ncccc1COc1ccccc1C=O`, the Activity in data set [2] is 80.6%; in the data set filed under Homo sapiens, 136%. In the data set on Blood, this compound registered a t1/2 of 2.1 h. The AUC/dose with Rattus norvegicus stood at 1059 ng·h/mL/mg/kg.
Take `COc1cc(C=O)c(OCc2cccc3c2cnn3C)cn1`: the Activity in data set [1] was 32.7%.
With `COc1cc(C=O)c(OCc2cccnc2-n2cccn2)cn1`, the Activity in data set [1] came out at 31.8%.
For `COc1ccc(OCc2cccnc2)c(C=O)c1`, the Activity in data set [1] is 34%. The result in data set [4] was Active.
As for `COc1cc(C=O)c(OCc2cncc(-c3ccn[nH]3)c2)cn1`, the Activity in data set [1] amounted to 9%.
Consider `COc1cc(C=O)c(OCc2cccnc2-c2ccnn2CCO)cn1`, for which the results for the Activity (in data set [1]; in data set [2]; in the data set filed under Homo sapiens) were 32.7%, 64.7% and 105%, respectively.
For `COc1cc(C=O)c(OCc2cncc(-c3ccnn3C)c2)cn1`, the Activity in data set [1] came to 11.2%.
Take `COc1cc(C=O)c(OCc2cncc(-c3ccn(C)n3)c2)cn1`: in data set [1], the Activity amounted to 29.4%.
